{"source": "ChEMBL document CHEMBL4261521", "about": "“Synthesis of benzo[d]thiazole-hydrazone analogues: molecular docking and SAR studies of potential H+/K+ ATPase inhibitors and anti-inflammatory agents” (Medchemcomm, 2017)", "key": {"[1]": {"assay": "Inhibition of H+/K+-ATPase in sheep stomach parietal cells assessed as reduction in inorganic phosphate liberation using ATP as substrate measured after 10 to 15 mins", "conditions": "Ovis aries", "in_short": "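Enzyme came from sheep fundic mucosal scrapings, homogenized in sucrose/EGTA/Hepes-Tris buffer pH 7.4, then subcellular fractionation. Basal medium: 2 mmol L–1 ATP, 50 mmol L–1 Tris-HCl pH 7.5, with K+ and HCO3 stimulation. Reaction started with ATP, run at 37 °C and stopped with cold 20% TCA. Released Pi read by Fiske–Subbarow at 660 nm. Values are means of three determinations.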"}, "[2]": {"tested_on": "Erythrocyte", "assay": "Anti-inflammatory activity in human RBC assessed as inhibition of hypotonic solution-induced hemolysis after 10 mins by spectrophotometric method", "type": "functional, cell-based", "in_short": "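Heparinized blood from one healthy donor (no NSAIDs for 2 weeks), washed in 0.9% saline, made into 40% (v/v) RBC stock in 10 mM sodium phosphate/154 mM NaCl, pH 7.4. Stock mixed with hypotonic buffer (50 mM NaCl, 10 mM phosphate, pH 7.4) plus sample at 20–100 μg mL–1. Incubated at room temperature, centrifuged, supernatant absorbance at 540 nm, % haemolysis inhibition versus blank.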"}}}
{"smiles": "CCCCCC/C=N/Nc1nc2cccc(C)c2s1", "values": [{"measurement": "IC50", "setting": "[1]", "value": 72.1, "unit": "µg/mL"}, {"measurement": "IC50", "setting": "[2]", "value": 82.2, "unit": "µg/mL"}]}
{"smiles": "Cc1cccc2nc(N/N=C/c3cccs3)sc12", "values": [{"measurement": "IC50", "setting": "[1]", "value": 30.4, "unit": "µg/mL"}, {"measurement": "IC50", "setting": "[2]", "value": 28.7, "unit": "µg/mL"}]}
{"smiles": "CC/C=N/Nc1nc2cccc(C)c2s1", "values": [{"measurement": "IC50", "setting": "[1]", "value": 80.2, "unit": "µg/mL"}, {"measurement": "IC50", "setting": "[2]", "value": 78.5, "unit": "µg/mL"}]}
{"smiles": "Cc1cccc2nc(N/N=C/c3cc4ccccc4[nH]3)sc12", "values": [{"measurement": "IC50", "setting": "[1]", "value": 28.1, "unit": "µg/mL"}, {"measurement": "IC50", "setting": "[2]", "value": 30.2, "unit": "µg/mL"}]}
{"smiles": "Cc1cccc2nc(N/N=C/c3ccco3)sc12", "values": [{"measurement": "IC50", "setting": "[1]", "value": 38.3, "unit": "µg/mL"}, {"measurement": "IC50", "setting": "[2]", "value": 50.1, "unit": "µg/mL"}]}
{"smiles": "Cc1cccc2nc(N/N=C/c3ccc[nH]3)sc12", "values": [{"measurement": "IC50", "setting": "[1]", "value": 42.6, "unit": "µg/mL"}, {"measurement": "IC50", "setting": "[2]", "value": 46.2, "unit": "µg/mL"}]}
{"smiles": "Cc1cccc2nc(N/N=C/CC(C)C)sc12", "values": [{"measurement": "IC50", "setting": "[1]", "value": 82.2, "unit": "µg/mL"}, {"measurement": "IC50", "setting": "[2]", "value": 90.7, "unit": "µg/mL"}]}
{"smiles": "Cc1cccc2nc(N/N=C\\c3ccc(Br)cc3Br)sc12", "values": [{"measurement": "IC50", "setting": "[1]", "value": 66.1, "unit": "µg/mL"}, {"measurement": "IC50", "setting": "[2]", "value": 10.1, "unit": "µg/mL"}]}
{"smiles": "Cc1cccc2nc(N/N=C\\c3ccc(O)cc3O)sc12", "values": [{"measurement": "IC50", "setting": "[1]", "value": 14.1, "unit": "µg/mL"}, {"measurement": "IC50", "setting": "[2]", "value": 58.2, "unit": "µg/mL"}]}
{"smiles": "Cc1cccc2nc(N/N=C\\c3ccncc3)sc12", "values": [{"measurement": "IC50", "setting": "[1]", "value": 40.2, "unit": "µg/mL"}, {"measurement": "IC50", "setting": "[2]", "value": 54.2, "unit": "µg/mL"}]}
{"smiles": "Cc1cccc2nc(N/N=C\\c3ccc(Br)cc3)sc12", "values": [{"measurement": "IC50", "setting": "[1]", "value": 60.1, "unit": "µg/mL"}, {"measurement": "IC50", "setting": "[2]", "value": 20.1, "unit": "µg/mL"}]}
{"smiles": "Cc1cccc2nc(N/N=C\\c3ccccc3)sc12", "values": [{"measurement": "IC50", "setting": "[1]", "value": 84.1, "unit": "µg/mL"}, {"measurement": "IC50", "setting": "[2]", "value": 80.1, "unit": "µg/mL"}]}
{"smiles": "Cc1cccc2nc(N/N=C\\c3ccc([N+](=O)[O-])cc3[N+](=O)[O-])sc12", "values": [{"measurement": "IC50", "setting": "[1]", "value": 80.6, "unit": "µg/mL"}, {"measurement": "IC50", "setting": "[2]", "value": 12.7, "unit": "µg/mL"}]}
{"smiles": "COc1ccc(/C=N\\Nc2nc3cccc(C)c3s2)cc1O", "values": [{"measurement": "IC50", "setting": "[1]", "value": 26.2, "unit": "µg/mL"}, {"measurement": "IC50", "setting": "[2]", "value": 56.2, "unit": "µg/mL"}]}
{"smiles": "COc1cc(/C=N\\Nc2nc3cccc(C)c3s2)cc(Br)c1O", "values": [{"measurement": "IC50", "setting": "[1]", "value": 42.1, "unit": "µg/mL"}, {"measurement": "IC50", "setting": "[2]", "value": 56.4, "unit": "µg/mL"}]}
{"smiles": "Cc1cccc2nc(N/N=C\\c3ccc([N+](=O)[O-])cc3)sc12", "values": [{"measurement": "IC50", "setting": "[1]", "value": 72.2, "unit": "µg/mL"}, {"measurement": "IC50", "setting": "[2]", "value": 24.1, "unit": "µg/mL"}]}
{"smiles": "Cc1cccc2nc(N/N=C\\c3ccc(Oc4ccccc4)cc3)sc12", "values": [{"measurement": "IC50", "setting": "[1]", "value": 56.4, "unit": "µg/mL"}, {"measurement": "IC50", "setting": "[2]", "value": 60.9, "unit": "µg/mL"}]}
{"smiles": "Cc1ccc(/C=N\\Nc2nc3cccc(C)c3s2)cc1", "values": [{"measurement": "IC50", "setting": "[1]", "value": 34.2, "unit": "µg/mL"}, {"measurement": "IC50", "setting": "[2]", "value": 54.3, "unit": "µg/mL"}]}
{"smiles": "Cc1cccc2nc(N/N=C\\c3cc(O)c(O)c(O)c3)sc12", "values": [{"measurement": "IC50", "setting": "[1]", "value": 8.99, "unit": "µg/mL"}, {"measurement": "IC50", "setting": "[2]", "value": 68.6, "unit": "µg/mL"}]}
{"smiles": "Cc1cccc2nc(N/N=C\\c3ccc(O)cc3)sc12", "values": [{"measurement": "IC50", "setting": "[1]", "value": 26.3, "unit": "µg/mL"}, {"measurement": "IC50", "setting": "[2]", "value": 60, "unit": "µg/mL"}]}
{"smiles": "Cc1cccc2nc(N/N=C\\c3ccc(F)cc3F)sc12", "values": [{"measurement": "IC50", "setting": "[1]", "value": 70.6, "unit": "µg/mL"}, {"measurement": "IC50", "setting": "[2]", "value": 16.1, "unit": "µg/mL"}]}
{"smiles": "COc1ccc(/C=N\\Nc2nc3cccc(C)c3s2)c(OC)c1", "values": [{"measurement": "IC50", "setting": "[1]", "value": 20.4, "unit": "µg/mL"}, {"measurement": "IC50", "setting": "[2]", "value": 68.1, "unit": "µg/mL"}]}
{"smiles": "COc1ccc(/C=N\\Nc2nc3cccc(C)c3s2)cc1Br", "values": [{"measurement": "IC50", "setting": "[1]", "value": 54.4, "unit": "µg/mL"}, {"measurement": "IC50", "setting": "[2]", "value": 58.6, "unit": "µg/mL"}]}
{"smiles": "Cc1cccc2nc(N/N=C\\c3ccc(F)cc3)sc12", "values": [{"measurement": "IC50", "setting": "[1]", "value": 66.1, "unit": "µg/mL"}, {"measurement": "IC50", "setting": "[2]", "value": 32.1, "unit": "µg/mL"}]}
{"smiles": "Cc1cccc2nc(N/N=C\\c3ccc(Cl)cc3)sc12", "values": [{"measurement": "IC50", "setting": "[1]", "value": 68.2, "unit": "µg/mL"}, {"measurement": "IC50", "setting": "[2]", "value": 28.7, "unit": "µg/mL"}]}
{"smiles": "Cc1cccc2nc(N/N=C\\c3ccc(Cl)cc3Cl)sc12", "values": [{"measurement": "IC50", "setting": "[1]", "value": 68.9, "unit": "µg/mL"}, {"measurement": "IC50", "setting": "[2]", "value": 18.2, "unit": "µg/mL"}]}
{"smiles": "Cc1cccc2nc(N/N=C\\c3ccc(O)c(Br)c3)sc12", "values": [{"measurement": "IC50", "setting": "[1]", "value": 48.1, "unit": "µg/mL"}, {"measurement": "IC50", "setting": "[2]", "value": 52.4, "unit": "µg/mL"}]}
{"smiles": "COc1cc(/C=N\\Nc2nc3cccc(C)c3s2)cc(OC)c1OC", "values": [{"measurement": "IC50", "setting": "[1]", "value": 12.8, "unit": "µg/mL"}, {"measurement": "IC50", "setting": "[2]", "value": 74.6, "unit": "µg/mL"}]}
{"smiles": "COc1cc(/C=N\\Nc2nc3cccc(C)c3s2)ccc1OCc1ccccc1", "values": [{"measurement": "IC50", "setting": "[1]", "value": 42.9, "unit": "µg/mL"}, {"measurement": "IC50", "setting": "[2]", "value": 66.2, "unit": "µg/mL"}]}
{"smiles": "COc1ccc(/C=N\\Nc2nc3cccc(C)c3s2)cc1", "values": [{"measurement": "IC50", "setting": "[1]", "value": 30.4, "unit": "µg/mL"}, {"measurement": "IC50", "setting": "[2]", "value": 72.7, "unit": "µg/mL"}]}
{"smiles": "COc1ccc2c(c1)c(CC(=O)O)c(C)n2C(=O)c1ccc(Cl)cc1", "note": "[INDOMETHACIN]", "values": [{"measurement": "IC50", "setting": "[2]", "value": 40, "unit": "µg/mL"}]}
{"smiles": "COc1ccc2[nH]c([S+]([O-])Cc3ncc(C)c(OC)c3C)nc2c1", "note": "(configuration not stated) [OMEPRAZOLE]", "values": [{"measurement": "IC50", "setting": "[1]", "value": 46.1, "unit": "µg/mL"}]}
